The source made the active and inactive calls. The calls are words filed in the database; no cut-off is given here.

The nature of series [1]: Terminal half life in iv dosed Beagle dog blood after 24 hrs by LC-MS analysis. It counts as ADME, organism-based, Canis lupus familiaris. Conditions: whole blood, read-out: beta t1/2 (converted). An outline of the steps:
(§1)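 Male Wistar rats and female beagle dogs. iv in plasma/DMSO (rat) or H2O/PEG 400/EtOH (dog). Oral gavage in H2O/PEG 400/EtOH for both. Rats jugular-catheterised ≥1 d before dosing. Usually >10 blood samples, at least two after 24 h. Plasma quantified by LC-MS with internal standard. CL, t1/2, Vss and F calculated from plasma curves. Blood clearance via blood/plasma ratio (20 min blood incubation).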

The test system of series [2] is Heart. As to the kind of experiment: Cardiotoxicity in Wistar rat assessed as effect on left ventricular diastolic pressure administered for 20 mins. It counts as toxicity, tissue-based. Put shortly: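 Male Wistar rats (200−250 g) anesthetized with Narcoren 100 mg/kg ip. Excised heart Langendorff-perfused at constant flow 10 mL/min with Krebs−Henseleit buffer gassed with 95% O2/5% CO2. Values expressed as relative change from baseline before compound application.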

The nature of series [3]: Oral bioavailability in Wistar rat administered via oral gavage after 24 hrs by LC-MS analysis. It counts as ADME, organism-based. To be noted: in vivo. An outline of the steps: as §1
Series [4] concerns Artery. As to the kind of experiment: Inhibition of U46619-induced contractions in porcine coronary artery rings. The format is functional. To be noted: Sus scrofa.
Series [5] in a line: Volume of distribution at steady state in iv dosed Beagle dog after 24 hrs by LC-MS analysis. It counts as ADME, organism-based, Canis lupus familiaris. Conditions: in vivo, read-out: Vdss. Put shortly:
as §1

The target in series [6] is T1, Cytochrome P450 1A2 (Homo sapiens, UniProt P05177).
T1 sequence (P05177 whole entry): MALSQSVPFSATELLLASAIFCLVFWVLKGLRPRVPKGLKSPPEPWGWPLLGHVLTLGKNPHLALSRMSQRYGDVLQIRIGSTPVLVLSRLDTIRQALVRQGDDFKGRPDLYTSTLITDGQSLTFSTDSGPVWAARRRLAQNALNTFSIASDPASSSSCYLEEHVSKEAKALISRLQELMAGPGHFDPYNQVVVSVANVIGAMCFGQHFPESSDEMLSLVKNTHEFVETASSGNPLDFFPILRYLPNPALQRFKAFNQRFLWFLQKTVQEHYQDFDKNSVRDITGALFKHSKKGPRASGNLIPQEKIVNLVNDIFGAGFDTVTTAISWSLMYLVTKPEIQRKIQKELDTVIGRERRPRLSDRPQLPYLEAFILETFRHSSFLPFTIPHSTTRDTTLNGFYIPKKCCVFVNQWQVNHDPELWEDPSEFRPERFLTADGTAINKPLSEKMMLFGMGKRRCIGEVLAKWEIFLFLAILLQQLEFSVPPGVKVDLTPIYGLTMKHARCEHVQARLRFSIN
The experiment in a line: Inhibition of human liver microsomes CYP1A2 using phenacetin as substrate. It counts as ADME.

The target of series [7] is T2, Guanylate cyclase soluble subunit alpha-1 (Rattus norvegicus) (UniProt P19686).
T2 sequence (whole entry): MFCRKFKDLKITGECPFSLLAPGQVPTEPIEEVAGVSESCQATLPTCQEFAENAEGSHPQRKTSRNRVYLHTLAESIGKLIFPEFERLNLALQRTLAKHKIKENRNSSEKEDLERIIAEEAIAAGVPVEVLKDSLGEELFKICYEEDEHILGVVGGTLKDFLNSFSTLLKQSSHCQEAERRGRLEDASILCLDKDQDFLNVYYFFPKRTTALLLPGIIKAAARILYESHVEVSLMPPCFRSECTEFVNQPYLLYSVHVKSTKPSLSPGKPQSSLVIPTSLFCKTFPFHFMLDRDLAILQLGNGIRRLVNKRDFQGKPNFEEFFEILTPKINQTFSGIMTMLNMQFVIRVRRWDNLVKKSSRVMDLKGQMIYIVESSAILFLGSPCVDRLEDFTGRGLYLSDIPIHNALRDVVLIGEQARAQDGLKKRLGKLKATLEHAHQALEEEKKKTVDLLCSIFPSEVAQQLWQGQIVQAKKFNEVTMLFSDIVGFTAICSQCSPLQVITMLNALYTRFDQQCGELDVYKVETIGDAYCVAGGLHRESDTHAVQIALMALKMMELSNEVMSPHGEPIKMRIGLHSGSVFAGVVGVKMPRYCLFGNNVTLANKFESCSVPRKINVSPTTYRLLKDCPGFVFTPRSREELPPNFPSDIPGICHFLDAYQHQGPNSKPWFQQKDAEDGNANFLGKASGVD
As to the kind of experiment: Stimulation of rat recombinant sGCalpha1 subunit expressed in CHO cells using alpha-[32P]GTP as substrate assessed as >=3 fold increase in [32P]cGMP formation after 10 mins by radioimmunoassay. The format is cell-based.

Series [8] is described as follows: Drug metabolism in human hepatocytes assessed as CYP-mediated (2S,3S,4S,5R,6R)-6-(6-amino-2-(5-fluoro-1-(2-fluorobenzyl)-1H-pyrazolo[3,4-b]pyridin-3-yl)-5-(methoxycarbonylamino)pyrimidin-4-ylamino)-3,4,5-trihydroxytetrahydro-2H-pyran-2-carboxylic acid metabolite formation. The format is ADME, cell-based.
Series [9] relates to Rattus norvegicus. As to the kind of experiment: Antihypertensive activity in L-NAME-treated renin transgenic rat co-expressing RenTG(mRRen2)27 assessed as reduction in osteopontin expression at 3 to 10 mg/kg administered qd via oral gavage up to 21 days. The format is functional, organism-based. Put shortly: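 Male RenTG(mRRen2)27 rats, 8 weeks old, given L-NAME in drinking water (50 mg/L) throughout. Randomised to placebo (2 mL/kg qd, n = 20) or 3 and 10 mg/kg/day po by gavage qd (n = 15 per group). Tail-cuff blood pressure on day 0, 7, 14 and 21. Plasma taken at day 22 end. Unpaired t test, mean ± SEM.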

Series [10] can be described thus: Terminal half life in iv dosed Wistar rat blood after 24 hrs by LC-MS analysis. The format is ADME, organism-based. To be noted: whole blood, read-out: beta t1/2 (converted). Put shortly: as §1
Series [11] is described as follows: Inhibition of phenylephrine-induced contractions in dog femoral vein after 15 to 20 mins post phenylephrine-induced contraction. It counts as functional, tissue-based, Canis lupus familiaris.
In series [12] the target is T3, Cytochrome P450 2B6 (Homo sapiens, UniProt P20813).
T3 sequence (P20813 whole entry): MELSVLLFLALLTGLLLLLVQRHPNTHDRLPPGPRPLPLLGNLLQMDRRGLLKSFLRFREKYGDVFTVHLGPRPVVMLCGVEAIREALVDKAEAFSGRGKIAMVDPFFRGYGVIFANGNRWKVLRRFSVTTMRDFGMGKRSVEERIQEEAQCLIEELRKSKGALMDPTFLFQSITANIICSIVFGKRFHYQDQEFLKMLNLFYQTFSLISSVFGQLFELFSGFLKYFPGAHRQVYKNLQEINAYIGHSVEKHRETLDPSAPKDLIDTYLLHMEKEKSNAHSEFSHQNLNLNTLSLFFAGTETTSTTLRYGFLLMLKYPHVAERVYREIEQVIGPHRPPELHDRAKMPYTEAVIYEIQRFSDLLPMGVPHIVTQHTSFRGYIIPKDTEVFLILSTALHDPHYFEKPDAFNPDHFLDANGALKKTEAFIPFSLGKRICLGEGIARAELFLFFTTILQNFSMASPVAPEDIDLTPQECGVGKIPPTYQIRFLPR
The experiment in a line: Inhibition of human liver microsomes CYP2B6 using bupropion as substrate. The format is ADME.

The target in series [13] is Cytochrome P450 2C9 (Homo sapiens, UniProt P11712). As to the kind of experiment: Inhibition of human liver microsomes CYP2C9 using diclofenac as substrate. It counts as ADME.
Series [14] deals with Saphenous artery. The experiment in a line: Inhibition of phenylephrine-induced contractions in Chinchilla rabbit saphenous artery rings administered at the beginning of the last resting period of 28 mins. It counts as functional. To be noted: Oryctolagus cuniculus.

Chain of Cytochrome P450 2C9 (P11712 whole entry): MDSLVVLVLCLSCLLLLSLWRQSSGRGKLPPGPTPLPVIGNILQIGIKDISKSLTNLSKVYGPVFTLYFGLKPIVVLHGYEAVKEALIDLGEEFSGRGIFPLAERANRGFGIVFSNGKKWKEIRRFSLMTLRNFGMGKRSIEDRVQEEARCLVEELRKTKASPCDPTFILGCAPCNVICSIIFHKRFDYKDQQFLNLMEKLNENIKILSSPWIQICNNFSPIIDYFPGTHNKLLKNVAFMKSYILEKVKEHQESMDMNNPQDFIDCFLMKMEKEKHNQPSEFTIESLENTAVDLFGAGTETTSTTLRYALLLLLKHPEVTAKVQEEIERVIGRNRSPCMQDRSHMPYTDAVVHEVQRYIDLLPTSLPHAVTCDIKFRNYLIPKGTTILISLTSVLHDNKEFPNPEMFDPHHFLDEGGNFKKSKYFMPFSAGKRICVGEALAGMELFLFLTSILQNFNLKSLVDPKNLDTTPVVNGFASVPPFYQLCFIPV

For the compound `COC(=O)Nc1c(N)nc(-c2nn(Cc3ccccc3F)c3ncc(F)cc23)nc1N` [VERICIGUAT], the values for the half-life in series [1] and in series [10] were 6.2 h and 3.4 h, respectively. Also, the Activity entry in series [2] is on record as “Non-Toxic”. In addition, the bioavailability in [3] is 65%. For the same compound, the IC50 in [4] is 0.956 µM; in series [6], > 50 µM; in [11], 3.07 µM; in series [12], > 50 µM; in series [13], > 50 µM; in series [14], 0.798 µM. The Vd in series [5] stood at 1.4 L/kg. In addition, in [7], the MEC amounted to 0.3 µM. For the same compound, the Drug metabolism entry in series [8] is on record as “Metabolite_Detected”. The outcome in series [9] was Active.

(Values after ChEMBL document CHEMBL4014344, “Discovery of the Soluble Guanylate Cyclase Stimulator Vericiguat (BAY 1021189) for the Treatment of Chronic Heart Failure” (J Med Chem, 2017).)
